Measured values reported in PMC4465584 (Journal of medicinal chemistry, 2015).

Columns and labels:
WNV = WNV subgenomic replicon assay; format: cell-based, West Nile virus; details: for inhibition against WNV relative to DENV: 10 μM, comparison of replicon assays
DENV = DENV subgenomic replicon assay; format: cell-based, Dengue virus; details: for DENV Inhibition %: single concentration 10 μM, 3 days, BHK replicon cells; for activity against DENV relative to WNV: 10 μM, comparison of replicon assays
[1] = test system: WNV replicon-containing cells; assay: Cell viability assay; format: cell-based, baby hamster; details: for cytotoxicity: 10 μM, replicon cells
[2] = test system: DENV replicon-containing cells; assay: Cell viability assay; format: cell-based, baby hamster; details: single concentration 10 μM, 3 days, DENV replicon BHK cells
HIV-1 [3] = details: read-out: EC50 against HIV-1; as reported previously ref 23; cited from earlier work
HIV-1 [4] = assay: HIV-1 antiviral assay; format: cell-based; details: data not shown
DNV3MTase = DNV3MTase (Dengue virus type 3, UniProt P27915); assay: SAM binding inhibition; set-up: species or system DENV3; details: 20 μM compound, 580 nM biotinylated DNV3MTase, 425 nM 3H-SAM
In short: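 DENV3 MTase from E. coli, refolded from urea on Ni-NTA and cleaved with 3C protease, then NHS-biotinylated (13:1 biotin:protein). Test compound, SAM or sinefungin preincubated 20 min at 23°C. Then 1.65 μCi ³H-SAM, 15 min. Centrifuged; SPA counts read.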

Chain of DNV3MTase (P27915 2492-2753): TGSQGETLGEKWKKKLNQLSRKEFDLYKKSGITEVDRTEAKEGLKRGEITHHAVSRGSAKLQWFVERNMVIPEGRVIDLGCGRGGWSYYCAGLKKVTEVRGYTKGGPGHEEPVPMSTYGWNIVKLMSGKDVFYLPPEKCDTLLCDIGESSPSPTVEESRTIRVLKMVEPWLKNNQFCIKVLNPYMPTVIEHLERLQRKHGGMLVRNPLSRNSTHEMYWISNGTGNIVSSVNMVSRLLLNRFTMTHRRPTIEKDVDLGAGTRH

3′-azidothymidine [4, AZT, reference compound]
WNV Inhibition % (WNV; single concentration 10 μM, 3 days, BHK replicon cells): 0% | DENV Inhibition % (DENV): 0% | WNV Viability % ([1]; single concentration 10 μM, 3 days, WNV replicon BHK cells): 83% | DENV Viability % [2]: 89%

COc1ccc2cc(-c3cnnn3[C@H]3C[C@H](n4cc(C)c(=O)[nH]c4=O)O[C@@H]3CO)ccc2c1 [10a, 1-((2R,4S,5S)-5-(Hydroxymethyl)-4-(5-(6-methoxynaphthalen-2-yl)-1H-1,2,3-triazol-1-yl)tetrahydrofuran-2-yl)-5-methylpyrimidine-2,4(1H,3H)-dione]
DENV Inhibition % (DENV): did not show any inhibition | EC50 (HIV-1 [3]): 67 nM

COc1ccc2cc(-c3cnnn3[C@H]3C[C@H](n4cc(C)c(=O)[nH]c4=O)O[C@@H]3CO[Si](C)(C)C(C)(C)C)ccc2c1 [11a]
DENV Inhibition % (DENV): inhibited both viruses almost completely | anti-HIV-1 activity (HIV-1 [4]): no appreciable anti-HIV-1 activity

Cc1cn([C@H]2C[C@H](N3C(=O)CSC3c3ccc4[nH]ccc4c3)[C@@H](CO[Si](C)(C)C(C)(C)C)O2)c(=O)[nH]c1=O (stereo partly drawn) [13b]
inhibition against WNV relative to DENV (WNV): substantially higher inhibition against WNV than DENV

Cc1cn([C@H]2C[C@H](N3C(=O)CSC3c3c4ccccc4cc4ccccc34)[C@@H](CO[Si](C)(C)C(C)(C)C)O2)c(=O)[nH]c1=O (stereo partly drawn) [13c]
inhibition against WNV relative to DENV (WNV): substantially higher inhibition against WNV than DENV

Cc1cn([C@H]2C[C@H](NC(=O)c3c[nH]c4ccccc34)[C@@H](CO[Si](C)(C)C(C)(C)C)O2)c(=O)[nH]c1=O [15f]
activity against DENV relative to WNV (DENV): considerably more active against DENV than WNV

Cc1cn([C@H]2C[C@H](NC(=O)c3ccc(N4CCOCC4)cc3)[C@@H](CO[Si](C)(C)C(C)(C)C)O2)c(=O)[nH]c1=O [15h]
activity against DENV relative to WNV (DENV): considerably more active against DENV than WNV

Cc1cn([C@H]2C[C@H](NC(=O)Nc3ccccc3)[C@@H](CO[Si](C)(C)C(C)(C)C)O2)c(=O)[nH]c1=O [19a]
activity against DENV relative to WNV (DENV): considerably more active against DENV than WNV

Cc1cn([C@H]2C[C@H](NC(=O)Nc3cccc4ccccc34)[C@@H](CO[Si](C)(C)C(C)(C)C)O2)c(=O)[nH]c1=O [19b]
activity against DENV relative to WNV (DENV): considerably more active against DENV than WNV

Cc1cn([C@H]2C[C@H](NC(=O)NC34CC5CC(CC(C5)C3)C4)[C@@H](CO[Si](C)(C)C(C)(C)C)O2)c(=O)[nH]c1=O [19c]
inhibition against WNV relative to DENV (WNV): substantially higher inhibition against WNV than DENV

Cc1ccc(S(=O)(=O)NC(=O)N[C@H]2C[C@H](n3cc(C)c(=O)[nH]c3=O)O[C@@H]2CO[Si](C)(C)C(C)(C)C)cc1 [21a, N-(((2S,3S,5R)-2-(((tert-Butyldimethylsilyl)oxy)methyl)-5-(5-meth-yl-2,4-dioxo-3,4-dihydropyrimidin-1(2H)-yl)tetrahydrofuran-3-yl)-carbamoyl)-4-methylbenzenesulfonamide]
activity against DENV relative to WNV (DENV): considerably more active against DENV than WNV

C[S+](CC[C@H](N)C(=O)[O-])C[C@H]1O[C@@H](n2cnc3c(N)ncnc32)[C@H](O)[C@@H]1O (stereo partly drawn) [SAM, S-adenosyl-L-methionine]
Inhibition of the [3H]-SAM-MTase complex formation (DNV3MTase): same level of reduction

Nc1ncnc2c1ncn2[C@@H]1O[C@H](C[C@@H](N)CC[C@H](N)C(=O)O)[C@@H](O)[C@H]1O [SIN, sinefungin]
Inhibition of the [3H]-SAM-MTase complex formation (DNV3MTase): same level of reduction

COc1ccc2cc(-c3cnnn3[C@H]3C[C@H](n4cc(C)c(=O)[nH]c4=O)O[C@@H]3CO[Si](C(C)C)(C(C)C)C(C)C)ccc2c1 [compound 22]
cytotoxicity [1]: significant cytotoxicity

COc1ccc2cc(-c3cnnn3[C@H]3C[C@H](n4cc(C)c(=O)[nH]c4=O)O[C@@H]3CO[Si](c3ccccc3)(c3ccccc3)C(C)(C)C)ccc2c1 [compound 23]
cytotoxicity [1]: significant cytotoxicity

COc1ccc2cc(-c3cnnn3[C@H]3C[C@H](n4cc(C)c(=O)[nH]c4=O)O[C@@H]3COC(C)=O)ccc2c1 [compound 24, ((2S,3S,5R)-3-(5-(6-Methoxynaphthalen-2-yl)-1H-1,2,3-triazol-1-yl)-5-(5-methyl-2,4-dioxo-3,4-dihydropyrimidin-1(2H)-yl)tetrahydrofuran-2-yl)methyl acetate]
DENV Inhibition % (DENV): did not yield appreciable antiviral activity

COC[C@H]1O[C@@H](n2cc(C)c(=O)n(C)c2=O)C[C@@H]1n1nncc1-c1ccc2cc(OC)ccc2c1 [compound 25, 1-((2R,4S,5S)-5-(Methoxymethyl)-4-(5-(6-methoxynaphthalen-2-yl)-1H-1,2,3-triazol-1-yl)tetrahydrofuran-2-yl)-3,5-dimethylpyrimidine-2,4(1H,3H)-dione]
DENV Inhibition % (DENV): did not yield appreciable antiviral activity

CCOCOC[C@H]1O[C@@H](n2cc(C)c(=O)[nH]c2=O)C[C@@H]1n1nncc1-c1ccc2cc(OC)ccc2c1 [compound 26, 1-((2R,4S,5S)-5-((Ethoxymethoxy)methyl)-4-(5-(6-methoxynaphthalen-2-yl)-1H-1,2,3-triazol-1-yl)tetrahydrofuran-2-yl)-5-methylpyrimidine-2,4(1H,3H)-dione]
DENV Inhibition % (DENV): did not yield appreciable antiviral activity

COc1ccc2cc(-c3cnnn3[C@H]3C[C@H](n4cc(C)c(=O)[nH]c4=O)O[C@@H]3COC3CCCCO3)ccc2c1 (stereo partly drawn) [compound 27, 1-((2R,4S,5S)-4-(5-(6-Methoxynaphthalen-2-yl)-1H-1,2,3-triazol-1-yl)-5-(((tetrahydro-2H-pyran-2-yl)oxy)methyl)-tetrahydrofuran-2-yl)-5-methylpyrimidine-2,4(1H,3H)-dione]
DENV Inhibition % (DENV): did not yield appreciable antiviral activity
